Only some compounds are listed: those with a hit (about 2.3% of all), similar ones and a draw of the others.
Pemphigus Ab inh – human desmoglein-3 autoantibody binding inhibition; P32926; DSG3-coupled beads, scFv-anti-DSG3-GFP binding, flow cytometry; active compounds read low; binding (percent of control), % at 10 µM; hit rate 0.48% among 310,000; AID 588358;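 active means binding more than 3 SD below its plate's average and above zero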;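 further: hits lower antibody fragment binding to DSG3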
Target sequence (P32926 whole entry, looked up, the tested form may be a part): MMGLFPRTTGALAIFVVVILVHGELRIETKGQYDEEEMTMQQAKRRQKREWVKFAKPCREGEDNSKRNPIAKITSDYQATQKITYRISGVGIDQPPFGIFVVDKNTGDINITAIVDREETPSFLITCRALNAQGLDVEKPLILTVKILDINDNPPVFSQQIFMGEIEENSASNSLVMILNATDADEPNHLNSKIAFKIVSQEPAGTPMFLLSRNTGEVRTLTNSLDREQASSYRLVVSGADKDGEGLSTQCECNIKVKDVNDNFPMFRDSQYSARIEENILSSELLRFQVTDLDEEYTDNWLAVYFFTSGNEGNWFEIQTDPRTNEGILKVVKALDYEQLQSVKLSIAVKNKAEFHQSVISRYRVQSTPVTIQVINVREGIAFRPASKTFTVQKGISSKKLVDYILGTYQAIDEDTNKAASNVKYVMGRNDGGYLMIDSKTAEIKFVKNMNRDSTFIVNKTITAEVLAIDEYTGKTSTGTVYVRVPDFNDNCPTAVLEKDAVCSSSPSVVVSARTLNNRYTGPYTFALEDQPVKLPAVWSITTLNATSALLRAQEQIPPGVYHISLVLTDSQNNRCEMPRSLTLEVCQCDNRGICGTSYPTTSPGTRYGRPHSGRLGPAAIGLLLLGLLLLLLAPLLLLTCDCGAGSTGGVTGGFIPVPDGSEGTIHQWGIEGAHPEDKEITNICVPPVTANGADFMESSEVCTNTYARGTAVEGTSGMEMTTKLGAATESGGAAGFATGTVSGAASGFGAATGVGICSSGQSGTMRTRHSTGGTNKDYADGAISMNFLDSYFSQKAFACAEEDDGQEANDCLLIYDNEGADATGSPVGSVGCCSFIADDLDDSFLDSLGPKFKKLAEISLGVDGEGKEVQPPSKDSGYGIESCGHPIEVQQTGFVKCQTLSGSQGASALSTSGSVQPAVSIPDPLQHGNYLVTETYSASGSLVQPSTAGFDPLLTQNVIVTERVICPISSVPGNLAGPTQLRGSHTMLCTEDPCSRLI
pCIP destab – p/CIP protein destabilization; hit rate 0.01% among 290,000; F442A p/CIP-EGFP cells, EGFP fluorescence, 16 h; decrease of EGFP signal, % at 10 µM; AID 1984; Q05BA5;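 active means EGFP signal decrease of at least 30% at 10 µM or well 3 SD below plate mean, unless failing retest; inactive means the rest, including hits failing retest or dose response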
T cell HTS – T cell immune modulators affecting CD8 T cell-vesicle binding; hit rate 0.068% among 330,000; response (vesicle binding), % at 7 µM; AID 2052; 2C CD8+ T cell-vesicle binding, flow cytometry; active compounds read low;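 active means response, share of CD8 T cells binding vesicles, and their 90th percentile fluorescence all below set limits, cut at about 80% in these data, passing the limit was not always enough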;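 further: values below 100% mean blocked vesicle binding to the CD8+ T cells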
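Material: murine 2C transgenic CD8+ T lymphocytes / Also added: QL9-peptide-loaded Drosophila micro-vesicles bearing Ld, ICAM-1 and B7-1 / Schedule: binding step 1.5 h, 37 °C, antibody labelling 20 min, ice / Signal: flow cytometry, PE anti-B7-1 (FL2) versus Alexa647 anti-CD8 (FL8), PFA-fixed / Evaluation: percent CD8+ FL2 mean versus row control / Benchmarks: naked versus QL9-loaded vesicles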
CHT allo act – human CHT allosteric activation | Q9GZV3 | CHT-expressing cells, membrane potential dye, choline EC20; active compounds read high; LV-AA mutant CHT in HEK293 cells | B-score at 10 µM | hit rate 0.49% among 310,000;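 active means initial fluorescence not abnormally high and integrated response B-score, plate-corrected, over 3 SD above library mean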
GPR7 antag – human neuropeptides B/W receptor 1 antagonism | P48145 | GPR7-expressing cells, fluorescence antagonist assay | inhibition, % at 4.4 µM | hit rate 1.1% among 290,000 | AID 1861; in the data active means inhibition above about 16%, passing the limit was not always enough;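 further: cells stimulated with the agonist NPW; 0% = agonist with vehicle and 100% = vehicle without agonist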
CHT inh – inhibits the human high affinity choline transporter. Q9GZV3. CHT-expressing cells, membrane potential dye, choline response; active compounds read low. B-score at 10 µM. hit rate 0.86% among 310,000. AID 488975;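 active means B-score over 3 SD under the library average, and starting fluorescence ratio not unusually high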;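 further: choline stimulus applied at its EC90 after an EC20 pre-addition; B-score computed on integrated fluorescence ratio after choline addition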
An asterisk follows results filed as active.

What do the screens show for `CCOC(=O)CCS(=O)(=O)c1nc(-c2ccccc2)cc(C(F)(F)F)n1`?
Pemphigus Ab inh: 106; pCIP destab: -9; T cell HTS: 717; CHT allo act: inactive; GPR7 antag: 26*; CHT inh: inactive

Results for O=C(Cn1nnc2ccccc21)c1ccc(Br)cc1 ?
Pemphigus Ab inh: 13*; pCIP destab: 2; T cell HTS: 630; CHT allo act: inactive; GPR7 antag: 13; CHT inh: inactive

Results for C[C@H]1CCCCO[C@H](CN(C)S(=O)(=O)c2cn(C)cn2)[C@@H](C)CN([C@@H](C)CO)C(=O)c2cc(NS(=O)(=O)c3ccccc3)ccc2O1 ?
Pemphigus Ab inh: 107

Results for Cc1cn([C@H]2C[C@H](O)[C@@H](CCC(=O)NCc3ccco3)O2)c(=O)[nH]c1=O ?
Pemphigus Ab inh: 97

How did CCOc1ccc(NS(=O)(=O)c2cc(NC(=O)CCS(=O)(=O)c3ccc(C)cc3)ccc2OC)cc1 do in these assays?
Pemphigus Ab inh: 95; pCIP destab: -18; T cell HTS: 256; CHT allo act: inactive; GPR7 antag: -4; CHT inh: -5.1*

What do the screens show for `Cc1cc2cc(CN(Cc3cccs3)C(=S)NCC3CCCO3)c(=O)[nH]c2cc1C` (centres undefined)?
Pemphigus Ab inh: 104; pCIP destab: -3; T cell HTS: 457; CHT allo act: inactive; GPR7 antag: -9; CHT inh: inactive

What do the screens show for `Oc1ccc(C=Nc2ccc3ncccc3c2)c(O)c1`?
pCIP destab: -16; T cell HTS: 265; CHT allo act: inactive; GPR7 antag: -23; CHT inh: inactive

Results for c1ccc(N2CCN(c3nc(-c4ccccn4)nc4ccccc34)CC2)cc1 ?
Pemphigus Ab inh: 83; pCIP destab: -10; T cell HTS: 232; CHT allo act: inactive; GPR7 antag: -8; CHT inh: inactive

Results for O=C(NCc1ccon1)c1ccc(OC2CCN(CCc3ccccc3)CC2)cc1 ?
Pemphigus Ab inh: 121; pCIP destab: -2; T cell HTS: 239; CHT allo act: inactive; GPR7 antag: -4; CHT inh: inactive

How did CCOc1ccccc1C(=O)Nc1cc(C(=O)NCCc2ccccc2)ccc1Cl do in these assays?
Pemphigus Ab inh: 79*; pCIP destab: -5; T cell HTS: 446; CHT allo act: inactive; GPR7 antag: 3; CHT inh: inactive

What do the screens show for `CC(Sc1nnc(N)s1)C(=O)NCc1ccc2c(c1)OCO2` (centres undefined)?
Pemphigus Ab inh: 80; T cell HTS: 648

Results for COc1cccc(N=Cc2ccc(O)cc2O)c1 ?
Pemphigus Ab inh: 85*; pCIP destab: -5; T cell HTS: 232; CHT allo act: inactive; GPR7 antag: -11; CHT inh: inactive

How did Cc1ccc2nc(N(CCCN(C)C)C(=O)c3ccc(S(=O)(=O)N4CCCCCC4)cc3)sc2c1 do in these assays?
Pemphigus Ab inh: 110; pCIP destab: 10; T cell HTS: 309; CHT allo act: inactive; GPR7 antag: 24; CHT inh: -5.5*

What do the screens show for `OC(CNCCc1ccc(Cl)cc1)COc1ccc2ccccc2c1` (centres undefined)?
Pemphigus Ab inh: 118; pCIP destab: 1; GPR7 antag: 12

Results for CC(=O)Nc1ccc(S(=O)(=O)Oc2ccccc2N2CCCCC2)cc1 ?
Pemphigus Ab inh: 128; pCIP destab: -15; T cell HTS: 230; CHT allo act: inactive; GPR7 antag: 20*; CHT inh: inactive

How did c1ccc(CSC2=NNC(c3ccccn3)S2)cc1 (centres undefined) do in these assays?
pCIP destab: -12; T cell HTS: 68*; CHT allo act: inactive; GPR7 antag: -20; CHT inh: inactive

Results for O=S(=O)(Nc1ncccn1)c1ccc(NC(=S)NCCc2ccccc2)cc1 ?
pCIP destab: 20; T cell HTS: 273; CHT allo act: inactive; GPR7 antag: -20; CHT inh: inactive

How did COc1ccc(NC(=S)NC(=O)Cc2ccccc2)c(OC)c1 do in these assays?
Pemphigus Ab inh: 100; pCIP destab: -8; T cell HTS: 291; CHT allo act: inactive; GPR7 antag: -4; CHT inh: inactive

What do the screens show for `COC(=O)c1ccc(C(=O)OC)c(NC(=O)COC(=O)c2ccccc2OC)c1`?
Pemphigus Ab inh: -8.0*; pCIP destab: -9; T cell HTS: 442; CHT allo act: inactive; GPR7 antag: -6; CHT inh: inactive

What do the screens show for `Clc1cc(Cl)cc(Nc2ccccc2CN(C/C=C/c2ccc3c(c2)OCO3)Cc2ccccc2)c1`?
Pemphigus Ab inh: 100

How did O=C(Nc1ccccc1Cl)Nc1ccnn1C1CCN(C(=O)CCN2CCCO2)CC1 do in these assays?
Pemphigus Ab inh: 107; pCIP destab: 7; T cell HTS: 380; CHT allo act: inactive; GPR7 antag: -22; CHT inh: inactive

Screening results: PubChem BioAssay, several laboratories
